Measurements as given in EPA's CvTdb concentration-time database.

Tests used:
[1] = system: rat; assay: concentration in blood after dosing
[2] = system: rat; assay: amount in urine after dosing (umol); settings: dosed: tert-amyl methyl ether, 38.4 ppm, inhalation, duration: 4 hr, F344 (Harlan Winkelmann)
[3] = system: Rat; assay: concentration in plasma after dosing; settings: 72 h, 300 ug/mL, oral, Female, F344
[4] = system: Rat; assay: concentration in adipose after dosing; settings: 144 h; dosed: Tamoxifen; 300 ug/mL; oral; Female; F344
[5] = system: Rat; assay: concentration in adipose after dosing; settings: 144 h; dosed: Tamoxifen citrate; 300 ug/mL; oral; Female; F344
[6] = system: Rat; assay: concentration in adipose after dosing; settings: 144 h; dosed: Tamoxifen citrate; 300 ug/mL; oral; Female; F344; remark: listed apart in the source
[7] = system: Rat; assay: concentration in adipose after dosing; settings: oral, Female, F344
[8] = system: Rat; assay: concentration in adipose after dosing; settings: 144 h; dosed: Tamoxifen citrate; 100 ug/mL; oral; Female; F344
[9] = system: Rat; assay: concentration in adipose after dosing; settings: 144 h; dosed: Tamoxifen citrate; 100 ug/mL; oral; Female; F344; remark: listed apart in the source
[10] = system: Rat; assay: concentration in adipose after dosing; settings: 144 h; dosed: Tamoxifen; 300 ug/mL; oral; Female; F344; remark: listed apart in the source
[11] = system: Rat; assay: concentration in adipose after dosing; settings: 144 h; dosed: Tamoxifen citrate; 300 ug/mL; oral; Female; F344; remark: listed apart in the source
[12] = system: Rat; assay: concentration in adipose after dosing; settings: 72 h; dosed: Tamoxifen citrate; 100 ug/mL; oral; Female; F344
[13] = system: Rat; assay: concentration in adipose after dosing; settings: 144 h; dosed: Tamoxifen; 300 ug/mL; oral; Female; F344; remark: listed apart in the source
[14] = system: rat; assay: concentration in blood after dosing; negative times count back from the end of exposure; settings: inhalation
[15] = system: human; assay: amount in urine after dosing (umol); settings: dosed: tert-amyl methyl ether, 38.4 ppm, inhalation, duration: 4 hr
In short: (§1)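 A PubMed search, classifier screening and manual review identified published in vivo toxicokinetic studies, which together with two structured collections supplied concentration-versus-time and amount-versus-time points. Points were mostly digitised from plot screenshots with WebPlotDigitizer, otherwise copied from tables. Dose, route, subject details and medium were hand-curated from each paper, and sampling and analytical methods are those of the sources, often unreported.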

[16] = system: human; assay: concentration in blood after dosing; negative times count back from the end of exposure; settings: dosed: ethylbenzene, 33 ppm, inhalation, duration: 7 hr
In short: as §1

O=C[O-] [formate]
[1], dosed: methanol, 100 mg/kg, iv, male, CDF(F344)/CrlBR
Settings | concentration in blood [ng/mL]
0.1321 h | 3240
0.4419 h | 3230
0.9757 h | 3130
1.457 h | 3580
1.923 h | 2560
2.94 h | 2070
4.456 h | 1030
5.99 h | 73.9
7.984 h | 1330
119 s | 740

CC(C)(O)CC(=O)O [3-hydroxy-3-methyl butyrate]
[2]
Settings | amount in urine
6.001 h | 0.652
12.07 h | 0.695
18.1 h | 0.787
24.1 h | 0.425
30 h | 0.178
36.09 h | 0.517
42.12 h | 0.736
48.11 h | 0.23

CC/C(=C(/c1ccc(O)cc1)c1ccc(OCCN(C)C)cc1)c1ccccc1 [trans-4-Hydroxytamoxifen]
[3]
Settings | concentration in plasma [ng/mL]
dosed: Tamoxifen | 1.87
dosed: Tamoxifen citrate | 1.87

Settings | concentration in adipose [ng/g]
[4] | 5.1
[5] | 9.08
[6] | 10.3
[8] | 6.12
[9] | 5.04
[10] | 10.3
[11] | 5.1
[12] | 5.3
[13] | 9.08

concentration in adipose [ng/g], [7]
Settings | 72 h | 144 h
dosed: Tamoxifen citrate, 100 ug/mL | 8.8 | 4.35
dosed: Tamoxifen citrate, 300 ug/mL | – | 2.96
dosed: Tamoxifen, 300 ug/mL | – | 2.96

ClC(Cl)Cl [chloroform]
[14], dosed: chloroform, 100 ppm, duration: 360 min
Settings | concentration in blood [µg/g]
0.4971 h | 0.55
2.006 h | 0.151

[14], dosed: chloroform, 100 ppm, duration: 360 min, during exposure
Settings | concentration in blood [µg/g]
-31 s | 1.02
-5.747 h | 0.18
-5.503 h | 1.05
-4.997 h | 1.05
-3 h | 1.25

c1cc2ccc3cccc4ccc(c1)c2c34 [total 14C-pyrene]
[14], dosed: pyrene, male, Wistar, radiolabel
Settings | concentration in blood [ng/mL]
0.2501 h, 200 mg/m^3, duration: 95 min | 1940
0.253 h, 500 mg/m^3, duration: 95 min | 16900
0.263 h, 800 mg/m^3, duration: 95 min | 41000
0.5176 h, 500 mg/m^3, duration: 95 min | 14700
0.5339 h, 800 mg/m^3, duration: 95 min | 41000
0.8638 h, 800 mg/m^3, duration: 95 min | 43500
0.87 h, 500 mg/m^3, duration: 95 min | 12400
0.875 h, 200 mg/m^3, duration: 95 min | 1190
1.216 h, 500 mg/m^3, duration: 95 min | 9070
1.222 h, 800 mg/m^3, duration: 95 min | 42700
1.227 h, 200 mg/m^3, duration: 95 min | 1020
1.722 h, 500 mg/m^3, duration: 95 min | 6760
1.724 h, 800 mg/m^3, duration: 95 min | 34600
1.733 h, 200 mg/m^3, duration: 95 min | 990
2.225 h, 500 mg/m^3, duration: 95 min | 5300
2.235 h, 800 mg/m^3, duration: 95 min | 30300
2.245 h, 200 mg/m^3, duration: 95 min | 837
2.901 h, 200 mg/m^3, duration: 95 min | 773
2.91 h, 800 mg/m^3, duration: 95 min | 24100
2.926 h, 500 mg/m^3, duration: 95 min | 4130
3.568 h, 800 mg/m^3, duration: 95 min | 21000
3.582 h, 200 mg/m^3, duration: 95 min | 714
3.588 h, 500 mg/m^3, duration: 95 min | 3380
4.567 h, 800 mg/m^3, duration: 95 min | 15500
4.569 h, 200 mg/m^3, duration: 95 min | 695
4.577 h, 500 mg/m^3, duration: 95 min | 3050
6.023 h, 800 mg/m^3, duration: 95 min | 11100
6.027 h, 500 mg/m^3, duration: 95 min | 2510
7.481 h, 800 mg/m^3, duration: 95 min | 9810
32 min, 200 mg/m^3, duration: 95 min | 1460
34 s, 500 mg/m^3, duration: 95 min | 15900
79 s, 200 mg/m^3, duration: 95 min | 2240

[14], dosed: pyrene, male, Wistar, radiolabel, during exposure
Settings | concentration in blood [ng/mL]
-28 s, 800 mg/m^3, duration: 95 min | 40700
-1.353 h, 200 mg/m^3, duration: 95 min | 659
-1.349 h, 500 mg/m^3, duration: 95 min | 2480
-1.122 h, 500 mg/m^3, duration: 95 min | 6670
-1.119 h, 800 mg/m^3, duration: 95 min | 8210
-1.09 h, 200 mg/m^3, duration: 95 min | 1400
-0.7764 h, 800 mg/m^3, duration: 95 min | 19900
-0.7622 h, 200 mg/m^3, duration: 95 min | 2040
-0.7591 h, 500 mg/m^3, duration: 95 min | 10200
-0.4362 h, 800 mg/m^3, duration: 95 min | 29200
-0.434 h, 200 mg/m^3, duration: 95 min | 2250
-0.4242 h, 500 mg/m^3, duration: 95 min | 12700

C=CC#N [acrylonitrile]
[1], dosed: acrylonitrile, inhalation, duration: 3 hr, male, Sprague-Dawley
Settings | concentration in blood [ng/mL]
0.103 h, 186 ppm | 329
0.1717 h, 291 ppm | 588
0.1772 h, 186 ppm | 250
0.1774 h, 254 ppm | 263
0.2565 h, 291 ppm | 287
0.2613 h, 254 ppm | 235
0.2676 h, 186 ppm | 115
90 s, 254 ppm | 1640
94 s, 291 ppm | 1960
110 s, 186 ppm | 911
337 s, 291 ppm | 926
345 s, 254 ppm | 473

[1], dosed: acrylonitrile, iv, male, Fisher 344 CDF(F344)/CrlBR
Settings | concentration in blood [ng/mL]
0.1675 h, 84 mg/kg | 28200
0.1682 h, 3.4 mg/kg | 740
0.1683 h, 55 mg/kg | 27200
0.1717 h, 47 mg/kg | 13400
0.2068 h, 55 mg/kg | 21000
0.208 h, 3.4 mg/kg | 430
0.2102 h, 47 mg/kg | 11800
0.2128 h, 84 mg/kg | 27300
0.2495 h, 3.4 mg/kg | 259
0.2506 h, 55 mg/kg | 17400
0.2512 h, 84 mg/kg | 22400
0.2575 h, 47 mg/kg | 10900
0.5008 h, 55 mg/kg | 6770
0.5014 h, 3.4 mg/kg | 140
0.5026 h, 47 mg/kg | 3040
0.5056 h, 84 mg/kg | 11300
0.6636 h, 55 mg/kg | 3100
0.6706 h, 47 mg/kg | 1600
0.6711 h, 84 mg/kg | 6700
0.9964 h, 55 mg/kg | 393
1.005 h, 47 mg/kg | 287
1.006 h, 84 mg/kg | 1590
1.248 h, 55 mg/kg | 396
1.25 h, 47 mg/kg | 244
1.25 h, 84 mg/kg | 532
182 s, 3.4 mg/kg | 4950
183 s, 55 mg/kg | 71400
188 s, 84 mg/kg | 156000
196 s, 47 mg/kg | 52800
303 s, 55 mg/kg | 47200
306 s, 3.4 mg/kg | 3110
307 s, 84 mg/kg | 88300
309 s, 47 mg/kg | 38100

CC(C)(O)CC(=O)O [3-hydroxy-3-methyl-butyrate]
[15]
Settings | amount in urine
6.255 h | 52.2
12.14 h | 81.7
18.19 h | 45.7
24.05 h | 43.6
30.19 h | 32.9
36.26 h | 24.2
42.12 h | 11.1
48.2 h | 19.7
305 s | 19.7

CCc1ccccc1 [ethylbenzene]
[1], dosed: ethylbenzene, 50 ppm, inhalation, duration: 4 hr
Settings | concentration in blood [ng/mL]
0.4948 h | 531
0.9897 h | 315
1.498 h | 193
1.993 h | 146
272 s | 821

[16]
Settings | concentration in blood [ng/mL]
0.4921 h | 254
0.9902 h | 197

[16], during exposure
Settings | concentration in blood [ng/mL]
-1.491 h | 518
-0.514 h | 497
